One data set concerns Saccharomyces cerevisiae. Briefly: Antiyeast activity against Saccharomyces cerevisiae 9763 assessed as total inhibition of fungal growth after 24 to 48 hrs by microdilution-colorimetric method. It is filed as functional. Put shortly:
(§1)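 Microdilution in yeast nitrogen base (0.67%) with 3% dextrose and 0.004% bromothymol blue, pH 7.2, filter-sterilized; twofold serial dilutions 1.28 mg/mL to 0.04 μg/mL. Overnight culture resuspended to about 2×10^6 cells/mL, 50-μL drop per well; organism-free and drug-free control wells. 48 h at 37 °C, read at 24 and 48 h. MIC is the lowest concentration with no blue-to-yellow/light green change; values normalized to molar equivalents of 5-FC.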

For data set [1], the system named is Candida albicans. Briefly: Antiyeast activity against Candida albicans clinical isolate 1-V assessed as total inhibition of fungal growth after 24 to 48 hrs by microdilution-colorimetric method. It is filed as functional. The procedure, abridged:
as §1

Data set [2] deals with Candida albicans. In words: Antiyeast activity against Candida albicans WD 18-4 assessed as total inhibition of fungal growth after 24 to 48 hrs by microdilution-colorimetric method. It is filed as functional. The procedure, abridged: as §1
On the technique in general: Dilution methods test growth across graded concentrations, often in twofold steps.

The next data set concerns Pichia kudriavzevii. In words: Antiyeast activity against Candida krusei 1-T assessed as total inhibition of fungal growth after 24 to 48 hrs by microdilution-colorimetric method. It is filed as functional. Put shortly: as §1
Data set [3] in a line: Chemical stability of the compound in solutions of organism-free yeast nitrogen base assessed as half life at 50 uM at 37 degC by UV absorbance analysis. It is filed as physicochemical. As to conditions: organism-free yeast nitrogen base solution. Put shortly: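 Organism-free yeast nitrogen base (0.67%) with 3% dextrose, pH 7.2 (KOH), held at 37 °C in thermostatted cells. Compound in Me2SO added to a final concentration of ca. 5×10^-5 M. Hydrolysis followed as the fall in absorbance at 305 nm over time, first-order fit. Slower compounds (t1/2 > 5 h) were incubated separately and aliquots read at intervals.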

Structures are written as SMILES. In brackets after ≈: the same amount, converted by molar mass. Starred links: 1 amine or outer side, 2 acyl side, 3 side chain; linkers in the order of their positions; H or OH if unused. Residues, ends and D or L forms follow the SMILES beside them. *: point of attachment. Suc = O=C(CCC(=O)[*:2])[*:1]; OBn = c1ccc(CO*)cc1 Where only a bound is given, the exact number is not on record here.

The term MIC denotes the lowest concentration found to suppress growth. Usually half-life stands for the time needed for the level to fall by half in the phase considered. Regarding `CC(C)(C)OC(=O)N[C@@H](CCC(=O)Nc1nc(=O)[nH]cc1F)C(=O)OCc1ccccc1`, the MIC is 1.25 µg/mL (≈ 2.79 µM) with Saccharomyces cerevisiae, 2.5 µg/mL (≈ 5.57 µM) in the data set with Candida albicans [1], 2.5 µg/mL (≈ 5.57 µM) with Candida albicans [2] and 20 µg/mL (≈ 44.6 µM) in the data set on Pichia kudriavzevii. Besides, in data set [3], the half-life at 50 µM is 10 h.

As for `O=c1[nH]cc(F)c(=O)[nH]1` [FLUOROURACIL], the MIC was 1.25 µg/mL (≈ 9.61 µM) in the data set on Saccharomyces cerevisiae, 2.5 µg/mL (≈ 19.2 µM) with Candida albicans [1], over 20 µg/mL in the data set on Candida albicans [2] and 2.5 µg/mL (≈ 19.2 µM) in the data set on Pichia kudriavzevii.

Consider `CC(C)C[C@H](NC(=O)CCC(=O)Nc1nc(=O)[nH]cc1F)C(=O)N[C@@H](CC(C)C)C(=O)OCc1ccccc1`, for which the MIC turned out to be 0.31 µg/mL (≈ 0.568 µM) with Saccharomyces cerevisiae, 0.62 µg/mL (≈ 1.14 µM) in the data set on Candida albicans [1], 2.5 µg/mL (≈ 4.58 µM) in the data set with Candida albicans [2] and 20 µg/mL (≈ 36.7 µM) in the data set on Pichia kudriavzevii.

With `O=C(O)CCC(=O)O` [SUCCINIC ACID], the MIC with Saccharomyces cerevisiae was 640 µg/mL (≈ 5420 µM); in the data set on Candida albicans [1], 320 µg/mL (≈ 2710 µM); with Candida albicans [2], over 20 µg/mL; in the data set on Pichia kudriavzevii, 320 µg/mL (≈ 2710 µM).

Take `O=C(CNC(=O)OCc1ccccc1)Nc1nc(=O)[nH]cc1F`: the MIC in the data set on Saccharomyces cerevisiae came out at 0.31 µg/mL (≈ 0.968 µM); in the data set on Candida albicans [1], 0.62 µg/mL (≈ 1.94 µM); with Candida albicans [2], 2.5 µg/mL (≈ 7.81 µM); in the data set with Pichia kudriavzevii, 10 µg/mL (≈ 31.2 µM).

As for `CC(C)C[C@H](NC(=O)[C@H](C)NC(=O)CCC(=O)Nc1nc(=O)[nH]cc1F)C(=O)OCc1ccccc1`, the MIC was determined as 0.31 µg/mL (≈ 0.616 µM) in the data set with Saccharomyces cerevisiae, 0.62 µg/mL (≈ 1.23 µM) in the data set with Candida albicans [1], 5 µg/mL (≈ 9.93 µM) with Candida albicans [2] and 20 µg/mL (≈ 39.7 µM) in the data set on Pichia kudriavzevii. For the same molecule, in data set [3], the half-life at 50 µM was 1.1 h.

On to `Nc1nc(=O)[nH]cc1F` [FLUCYTOSINE], for which the MIC with Saccharomyces cerevisiae was determined as 0.31 µg/mL (≈ 2.4 µM); with Candida albicans [1] it was 0.31 µg/mL (≈ 2.4 µM); with Candida albicans [2], 5 µg/mL (≈ 38.7 µM); with Pichia kudriavzevii, 5 µg/mL (≈ 38.7 µM).

As to `CC(C)C[C@H](NC(=O)[C@H](CC(C)C)NC(=O)CCC(=O)Nc1nc(=O)[nH]cc1F)C(=O)O`, the minimal inhibitory concentration (MIC) with Saccharomyces cerevisiae was found to be 0.31 µg/mL (≈ 0.681 µM); in the data set on Candida albicans [1], 0.31 µg/mL (≈ 0.681 µM); in the data set on Candida albicans [2], 5 µg/mL (≈ 11 µM); with Pichia kudriavzevii, 10 µg/mL (≈ 22 µM). Further, in data set [3], the half-life at 50 µM was 2.9 h.

Turning to `CC(C)C[C@H](NC(=O)CCC(=O)O)C(=O)N[C@@H](CC(C)C)C(=O)OCc1ccccc1`, the MIC with Saccharomyces cerevisiae was 80 µg/mL (≈ 184 µM); in the data set with Candida albicans [1], 80 µg/mL (≈ 184 µM); in the data set on Candida albicans [2], over 20 µg/mL; with Pichia kudriavzevii, 320 µg/mL (≈ 736 µM).

With `CC(C)C[C@H](NC(=O)[C@H](C)NC(=O)CCC(=O)Nc1nc(=O)[nH]cc1F)C(=O)O`, the MIC with Saccharomyces cerevisiae is 0.31 µg/mL (≈ 0.75 µM); in the data set on Candida albicans [1], 0.31 µg/mL (≈ 0.75 µM); with Candida albicans [2], 5 µg/mL (≈ 12.1 µM); with Pichia kudriavzevii, 10 µg/mL (≈ 24.2 µM). Further, the half-life at 50 µM in data set [3] was 1.7 h.

Consider `O=C(CCC(=O)Nc1nc(=O)[nH]cc1F)NCC(=O)NCC(=O)OCc1ccccc1`, for which the MIC with Saccharomyces cerevisiae turned out to be 0.62 µg/mL (≈ 1.43 µM); with Candida albicans [1], 0.62 µg/mL (≈ 1.43 µM); with Candida albicans [2] it was 5 µg/mL (≈ 11.5 µM); in the data set on Pichia kudriavzevii, 20 µg/mL (≈ 46.1 µM). Moreover, the half-life at 50 µM in data set [3] was 0.3 h.

Consider `C[C@H](NC(=O)OC(C)(C)C)C(=O)NCC(=O)Nc1nc(=O)[nH]cc1F`, for which the MIC in the data set on Saccharomyces cerevisiae worked out at 0.62 µg/mL (≈ 1.74 µM); with Candida albicans [1], 0.62 µg/mL (≈ 1.74 µM); in the data set with Candida albicans [2], 1.25 µg/mL (≈ 3.5 µM); in the data set with Pichia kudriavzevii it was 20 µg/mL (≈ 56 µM). In data set [3], the half-life at 50 µM was 2.3 h.

On to `CC(=O)Nc1nc(O)ncc1F`, for which the MIC in the data set on Saccharomyces cerevisiae came out at 0.31 µg/mL (≈ 1.81 µM); with Candida albicans [1] it was 2.5 µg/mL (≈ 14.6 µM); in the data set with Candida albicans [2] it was 5 µg/mL (≈ 29.2 µM); in the data set on Pichia kudriavzevii it was 40 µg/mL (≈ 234 µM). For the same molecule, in data set [3], the half-life at 50 µM is 17.6 h.

`O=C(O)CCC(=O)NCC(=O)NCC(=O)OCc1ccccc1` (Suc-Gly-Gly-OBn): the MIC is 320 µg/mL (≈ 993 µM) in the data set on Saccharomyces cerevisiae, 320 µg/mL (≈ 993 µM) with Candida albicans [1], over 20 µg/mL in the data set with Candida albicans [2] and 320 µg/mL (≈ 993 µM) in the data set with Pichia kudriavzevii.

Consider `CC(C)C[C@H](NC(=O)[C@H](C)NC(=O)CCC(=O)O)C(=O)OCc1ccccc1` (Suc-Ala-Leu-OBn), for which the MIC in the data set on Saccharomyces cerevisiae is 160 µg/mL (≈ 408 µM); with Candida albicans [1], 80 µg/mL (≈ 204 µM); with Candida albicans [2], over 20 µg/mL; with Pichia kudriavzevii, 320 µg/mL (≈ 815 µM).

The values are drawn from ChEMBL document CHEMBL3244264, “Anticandidal activity of 5-fluorocytosine-peptide conjugates” (J Med Chem, 1979).
